Laboratory results: ChEMBL document CHEMBL2150856, “Fluorinated N,N-dialkylaminostilbenes for Wnt pathway inhibition and colon cancer repression” (J Med Chem, 2011)
Active and inactive are the calls of the source. The calls are words filed in the database; no cut-off is given here.

Legend:
[1] = tested on: LS174T; assay: Inhibition of Wnt/beta-catenin in human LS174T cells assessed as reduction in c-Myc protein level at 10 uM by Western blotting; format: cell-based
[2] = tested on: LS174T; assay: Inhibition of Wnt/beta-catenin in human LS174T cells assessed as effect on […] at 10 uM by Western blotting; format: cell-based
[3] = tested on: LS174T; assay: Inhibition of Wnt/beta-catenin in human LS174T cells assessed as reduction in Axin-2 protein level at 10 uM by Western blotting; format: cell-based
[4] = tested on: HEK-293T; assay: Inhibition of […] in human HEK293T cells transfected with TOP Flash assessed as decrease in luciferase expression at 100 uM after 12 hrs by dual luciferase reporter assay; format: cell-based
How it was run: (§1)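 HEK293T transiently transfected (calcium phosphate) with Super8xTOPFlash plus Renilla luciferase reporters; medium changed after 12h, then 6h later cells pretreated 12h with DMSO or inhibitor before stimulation with 25mM LiCl or Wnt3A-conditioned medium. After 12h, dual-luciferase read-out; triplicate wells, each experiment run at least twice.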

[5] = tested on: LS174T; assay: Cytotoxicity against human LS 174T cells at 10 uM for 2 days by vi-cell cell viability analysis; format: functional, cell-based
How it was run: (§2)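 CRC cells treated with DMSO or inhibitor for 2d and 4d; cell number and viability counted on a Vi-Cell analyzer. HCT116 and SW480 kept in DMEM with 10% FBS; LS174T in RPMI with 5% FBS; all with 1% penicillin/streptomycin.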

[6] = tested on: LS174T; assay: Inhibition of Wnt/beta-catenin in human LS174T cells assessed as reduction in survivin mRNA level at 100 uM after 36 hrs by RT-PCR analysis; format: cell-based
[7] = tested on: LS174T; assay: Inhibition of Wnt/beta-catenin in human LS174T cells assessed as reduction in cyclin B1 protein level at 100 uM by Western blotting; format: cell-based
[8] = tested on: HCT-116; assay: Cytotoxicity against human HCT116 cells at 10 uM for 4 days by vi-cell cell viability analysis; format: functional, cell-based; how it was run: as §2
[9] = tested on: LS174T; assay: Cytotoxicity against human LS 174T cells at 10 uM for 4 days by vi-cell cell viability analysis; format: functional, cell-based; how it was run: as §2
[10] = tested on: LS174T; assay: Inhibition of Wnt/beta-catenin in human LS174T cells assessed as reduction in Lgr5 mRNA level at 100 uM after 36 hrs by RT-PCR analysis; format: cell-based
[11] = tested on: LS174T; assay: Inhibition of Wnt/beta-catenin in human LS174T cells assessed as reduction in Cyclin D1 protein level at 100 uM by Western blotting; format: cell-based
[12] = tested on: HCT-116; assay: Cytotoxicity against human HCT116 cells at 10 uM for 2 days by vi-cell cell viability analysis; format: functional, cell-based; how it was run: as §2
[13] = tested on: LS174T; assay: Inhibition of Wnt/beta-catenin in human LS 174T cells assessed as reduction in pygopus2 protein level at 100 uM by Western blotting; format: cell-based
[14] = tested on: LS174T; assay: Inhibition of Wnt/beta-catenin in human LS174T cells assessed as reduction in c-Myc mRNA level at 100 uM after 36 hrs by RT-PCR analysis; format: cell-based
[15] = tested on: SW480; assay: Cytotoxicity against human SW480 cells at 10 uM for 2 days by vi-cell cell viability analysis; format: functional, cell-based; how it was run: as §2
[16] = tested on: LS174T; assay: Inhibition of Wnt/beta-catenin in human LS174T cells assessed as effect on […] at 100 uM by Western blotting; format: cell-based
[17] = tested on: HEK-293T; assay: Inhibition of LiCl-induced […] in human HEK293T cells transfected with TOP Flash assessed as decrease in luciferase expression at 100 uM after 12 hrs by dual luciferase reporter assay; format: cell-based; how it was run: as §1
[18] = tested on: LS174T; assay: Inhibition of Wnt/beta-catenin in human LS174T cells assessed as reduction in CD44 mRNA level at 100 uM after 36 hrs by RT-PCR analysis; format: cell-based
[19] = tested on: LS174T; assay: Inhibition of Wnt/beta-catenin in human LS174T cells assessed as reduction in c-Myc protein level at 100 uM by Western blotting; format: cell-based
[20] = tested on: LS174T; assay: Inhibition of Wnt/beta-catenin in human LS 174T cells assessed as reduction in TCF4 protein level at 100 uM by Western blotting; format: cell-based
[21] = tested on: SW480; assay: Cytotoxicity against human SW480 cells at 10 uM for 4 days by vi-cell cell viability analysis; format: functional, cell-based; how it was run: as §2
[22] = tested on: LS174T; assay: Inhibition of Wnt/beta-catenin in human LS174T cells assessed as increase in p21WAF1/CIP1 protein level at 100 uM by Western blotting; format: cell-based
[23] = tested on: LS174T; assay: Inhibition of Wnt/beta-catenin in human LS174T cells assessed as reduction in Ki67 mRNA level at 100 uM after 36 hrs by RT-PCR analysis; format: cell-based
[24] = Drug uptake in human LS 174T cells assessed as accumulation in nucleus after 2 hrs by confocal microscopy; format: ADME, cell-based; settings: ls174t
How it was run: (§3)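 LS174 cells on cover glass exposed to 10 μM fluorescent compound for 2h, 6h, 12h or 24h, then fixed in 4% paraformaldehyde 20 min at room temperature, PBS-washed, mounted and imaged by confocal microscopy under 405nm excitation.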

[25] = Drug uptake in human LS 174T cells assessed as accumulation in nucleus after 12 hrs by confocal microscopy; format: ADME, cell-based; settings: ls174t; how it was run: as §3
[26] = Drug uptake in human LS 174T cells assessed as accumulation in cytoplasm after 2 hrs by confocal microscopy; format: ADME, cell-based; settings: ls174t; how it was run: as §3
[27] = tested on: LS174T; assay: Inhibition of Wnt/beta-catenin in human LS174T cells assessed as reduction in Axin-2 protein level at 30 uM by Western blotting; format: cell-based
[28] = tested on: LS174T; assay: Inhibition of Wnt/beta-catenin in human LS174T cells assessed as reduction in c-Myc protein level at 30 uM by Western blotting; format: cell-based
[29] = tested on: LS174T; assay: Inhibition of Wnt/beta-catenin in human LS174T cells assessed as reduction in Axin-2 protein level at 0.5 uM by Western blotting; format: cell-based
[30] = tested on: LS174T; assay: Cytotoxicity against human LS 174T cells at 0.1 uM for 2 days by vi-cell cell viability analysis; format: functional, cell-based; how it was run: as §2
[31] = tested on: LS174T; assay: Antitumor activity against human LS 174T cells xenografted in C57BL/6J athymic nude mouse assessed as reduction in tumor growth at 20 mg/kg/day, ip; format: functional, organism-based
How it was run: (§4)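 LS174 cells (2 × 10^6) injected subcutaneously into both flanks of 6–8 week C57BL/6J athymic nude mice; mice randomized to two groups. Daily ip dosing at 20mg/kg/day in corn oil (50 μl/mouse); controls got corn oil alone. Body weight and tumor size (digital caliper) recorded twice weekly for one month; volume V=1/2LW^2 (mm3).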

[32] = tested on: LS174T; assay: Inhibition of Wnt/beta-catenin in human LS 174T cells assessed as reduction in pygopus2 protein level at 10 uM by Western blotting; format: cell-based
[33] = tested on: LS174T; assay: Inhibition of Wnt/beta-catenin in human LS174T cells assessed as reduction in c-Myc protein level at 2.5 uM by Western blotting; format: cell-based
[34] = tested on: LS174T; assay: Cytotoxicity against human LS 174T cells at 0.1 uM for 4 days by vi-cell cell viability analysis; format: functional, cell-based; how it was run: as §2
[35] = tested on: LS174T; assay: Inhibition of Wnt/beta-catenin in human LS 174T cells assessed as reduction in TCF4 mRNA level at 10 uM by RT-PCR analysis; format: cell-based
[36] = tested on: LS174T; assay: Inhibition of Wnt/beta-catenin in human LS174T cells assessed as reduction in Axin-2 protein level at 2.5 uM by Western blotting; format: cell-based
[37] = tested on: LS174T; assay: Inhibition of Wnt/beta-catenin in human LS174T cells assessed as reduction in c-Myc protein level at 0.5 uM by Western blotting; format: cell-based
[38] = tested on: LS174T; assay: Inhibition of Wnt/beta-catenin in human LS 174T cells assessed as reduction in TCF4 protein level at 10 uM by Western blotting; format: cell-based
[39] = tested on: LS174T; assay: Inhibition of Wnt/beta-catenin in human LS 174T cells assessed as reduction in pygopus2 mRNA level at 10 uM by RT-PCR analysis; format: cell-based
[40] = tested on: Mus musculus; assay: Toxicity in human LS 174T cells xenografted C57BL/6J athymic nude mouse assessed as change in body weight at 20 mg/kg/day, ip within 1 month; format: organism-based, LS174T; design: route intraperitoneal; settings: in vivo; how it was run: as §4
[41] = tested on: LS174T; assay: Inhibition of Wnt/beta-catenin in human LS 174T cells assessed as decrease in […] in nucleus using DAPI staining at 10 uM for 24 hrs by immunofluorescent microscopy; format: cell-based
How it was run: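 LS174 cells treated 24h with 10 μM compound or DMSO, fixed (4% paraformaldehyde, 20 min, RT), permeabilized with 0.3% Triton X-100, blocked in 5% goat serum 30 min. Stained overnight with anti-β-catenin (1:300), then Alexa-488 anti-rabbit IgG (1:500) 40 min; nuclei counterstained with DAPI; confocal imaging.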

Compound: CN(C)c1ccccc1/C=C/c1c(F)cccc1F
- inhibition [1]: inactive
- inhibition [2]: inactive
- inhibition [3]: inactive

Compound: Fc1ccccc1/C=C/c1ccc(N(c2ccccc2)c2ccccc2)cc1
- inhibition [1]: inactive
- inhibition [2]: inactive
- inhibition [3]: inactive

Compound: CN(C)c1ccc(/C=C/c2c(F)cc(F)cc2F)cc1
- inhibition [1]: Active
- inhibition [2]: inactive
- inhibition [3]: Active

Compound: Oc1ccc(/C=C/c2cc(O)cc(O)c2)cc1
- inhibition [4]: Active
- Activity [5]: Active
- inhibition [6]: Active
- inhibition [7]: Active
- Activity [8]: Active
- Activity [9]: Active
- inhibition [10]: Active
- inhibition [11]: Active
- Activity [12]: Active
- inhibition [13]: Active
- inhibition [14]: Active
- Activity [15]: Active
- inhibition [16]: inactive
- inhibition [17]: Active
- inhibition [18]: Active
- inhibition [19]: Active
- inhibition [20]: Active
- Activity [21]: Active
- inhibition [22]: Active
- inhibition [23]: Active

Compound: CN(C)c1ccc(/C=C/c2ccccc2F)cc1
- inhibition [1]: Active
- Activity [5]: Active
- Activity [8]: Active
- inhibition [2]: inactive
- Activity [9]: Active
- Activity [12]: Active
- Activity [15]: Active
- Activity [21]: Active
- inhibition [3]: Active

Compound: CN(C)c1cccc(/C=C/c2c(F)cccc2F)c1
- inhibition [1]: inactive
- inhibition [2]: inactive
- inhibition [3]: inactive

Compound: CN(C)c1ccc(/C=C/c2cc(F)ccc2F)cc1
- inhibition [1]: Active
- inhibition [2]: inactive
- inhibition [3]: Active

Compound: CN(C)c1ccc(/C=C/c2cccc(F)c2F)cc1
- inhibition [1]: Active
- inhibition [2]: inactive
- inhibition [3]: Active

Compound: CCN(CC)c1ccc(/C=C/c2c(F)cccc2F)cc1
- inhibition [1]: Active
- Drug uptake [24]: Active
- inhibition [2]: inactive
- Drug uptake [25]: Not Active
- Drug uptake [26]: Active
- inhibition [3]: Active

Compound: CN(C)c1ccc(/C=C/c2ccc(F)cc2)cc1
- inhibition [2]: inactive

Compound: CCN(CC)c1ccc(/C=C/c2ccccc2F)cc1
- inhibition [1]: Active
- inhibition [2]: inactive
- inhibition [3]: Active

Compound: CN(C)c1ccc(CCc2c(F)cccc2F)cc1
- inhibition [1]: inactive
- inhibition [3]: inactive

Compound: CN(C)c1ccc(/C=C/c2c(F)ccc(F)c2F)cc1
- inhibition [1]: Active
- inhibition [2]: inactive
- inhibition [3]: Active

Compound: CN(C)c1ccc(/C=C/c2ccccc2)cc1
- inhibition [1]: inactive
- inhibition [27]: Active
- inhibition [2]: inactive
- inhibition [28]: Active
- inhibition [3]: inactive

Compound: CN(C)c1ccc(/C=C/c2cccc(F)c2)cc1
- inhibition [1]: Active
- inhibition [2]: inactive
- inhibition [3]: Active

Compound: CN(C)c1ccc(/C=C/c2c(F)cccc2F)cc1
- inhibition [1]: Active
- inhibition [29]: Active
- inhibition [2]: inactive
- Activity [30]: Active
- growth inhibition (GI) [31]: Active
- inhibition [32]: Active
- inhibition [33]: Active
- Activity [34]: Active
- inhibition [35]: Active
- inhibition [36]: Active
- inhibition [37]: Active
- inhibition [38]: Active
- inhibition [39]: inactive
- Activity [40]: Non-toxic
- inhibition [41]: Active
- inhibition [3]: Active

Compound: Oc1ccc(/C=C\c2cc(O)cc(O)c2)cc1
- inhibition [11]: inactive
- inhibition [19]: inactive

Compound: COc1cc(/C=C/c2ccc(O)cc2)cc(OC)c1
- Activity [5]: Active
- Activity [8]: Active
- Activity [9]: Active
- Activity [12]: Active
- Activity [15]: Active
- Activity [21]: Active
